Reference: PMC2574552 (Molecular pharmacology, 2008)
Read-outs that look alike come from different tables or passages of the source. One block for each compound: values may come before it.

Legend:
[1] = test system: haloperidol-induced catalepsy; assay: reversal of haloperidol-induced catalepsy; type: in vivo; details: rat, icv
Summary of the method: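 Male Sprague-Dawley rats (225−255 g) carried third-ventricle cannulae. They received haloperidol 1.5 mg/kg i.p. in 0.2% lactic acid. At 2 h, cataleptic rats (staying on the bar 45−60 s; forepaw-removal latency timed) got icv either L-AP4 (100−1000 nmol/10 μl, artificial CSF), test compound (31 or 93 nmol/10 μl, aqueous vehicle pH 7.4) or vehicle. Rats were retested at 15, 30 and 60 min; 6 rats/group; Dunnett's test versus vehicle.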

human mGluR4 = human mGluR4 (Homo sapiens, UniProt Q14833); assay: human mGluR4/Gqi5/CHO calcium mobilization assay; type: cell-based; details: for Fold shift hmGluR4/Gqi5: leftward shift of glutamate concentration-response curve at 30 μM PAM
Sequence of human mGluR4 (Q14833 33-912): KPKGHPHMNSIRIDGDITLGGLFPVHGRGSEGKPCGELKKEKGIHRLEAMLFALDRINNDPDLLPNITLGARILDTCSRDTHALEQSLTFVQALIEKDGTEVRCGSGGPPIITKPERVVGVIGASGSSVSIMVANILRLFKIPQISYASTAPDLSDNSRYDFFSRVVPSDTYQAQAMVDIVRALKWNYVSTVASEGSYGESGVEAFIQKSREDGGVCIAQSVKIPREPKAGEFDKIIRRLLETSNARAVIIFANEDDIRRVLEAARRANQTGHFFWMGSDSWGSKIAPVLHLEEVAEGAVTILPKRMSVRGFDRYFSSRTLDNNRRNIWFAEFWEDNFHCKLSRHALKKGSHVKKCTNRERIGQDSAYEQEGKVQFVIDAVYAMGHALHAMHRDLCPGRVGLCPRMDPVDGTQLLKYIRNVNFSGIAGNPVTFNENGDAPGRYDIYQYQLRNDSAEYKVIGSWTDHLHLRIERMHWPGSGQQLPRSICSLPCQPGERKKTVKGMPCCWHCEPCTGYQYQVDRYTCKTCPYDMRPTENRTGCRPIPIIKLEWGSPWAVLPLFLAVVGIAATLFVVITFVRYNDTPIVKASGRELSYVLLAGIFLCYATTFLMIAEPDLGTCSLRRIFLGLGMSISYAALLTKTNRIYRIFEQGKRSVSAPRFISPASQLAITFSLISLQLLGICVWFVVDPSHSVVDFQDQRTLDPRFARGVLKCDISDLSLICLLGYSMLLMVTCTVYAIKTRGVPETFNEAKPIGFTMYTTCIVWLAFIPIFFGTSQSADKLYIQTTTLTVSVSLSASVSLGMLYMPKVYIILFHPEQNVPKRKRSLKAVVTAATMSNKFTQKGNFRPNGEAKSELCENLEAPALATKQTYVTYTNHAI

rat mGluR4 = rat mGluR4 (Rattus norvegicus, UniProt P31423); assay: rat mGluR4/GIRK thallium flux assay; type: cell-based; details: for Fold shift rmGluR4/GIRK: leftward shift of glutamate concentration-response curve at 30 μM PAM; for % Max rmGluR4/GIRK: maximal potentiated EC20 response vs response to maximal glutamate alone
Sequence of rat mGluR4 (P31423 33-912): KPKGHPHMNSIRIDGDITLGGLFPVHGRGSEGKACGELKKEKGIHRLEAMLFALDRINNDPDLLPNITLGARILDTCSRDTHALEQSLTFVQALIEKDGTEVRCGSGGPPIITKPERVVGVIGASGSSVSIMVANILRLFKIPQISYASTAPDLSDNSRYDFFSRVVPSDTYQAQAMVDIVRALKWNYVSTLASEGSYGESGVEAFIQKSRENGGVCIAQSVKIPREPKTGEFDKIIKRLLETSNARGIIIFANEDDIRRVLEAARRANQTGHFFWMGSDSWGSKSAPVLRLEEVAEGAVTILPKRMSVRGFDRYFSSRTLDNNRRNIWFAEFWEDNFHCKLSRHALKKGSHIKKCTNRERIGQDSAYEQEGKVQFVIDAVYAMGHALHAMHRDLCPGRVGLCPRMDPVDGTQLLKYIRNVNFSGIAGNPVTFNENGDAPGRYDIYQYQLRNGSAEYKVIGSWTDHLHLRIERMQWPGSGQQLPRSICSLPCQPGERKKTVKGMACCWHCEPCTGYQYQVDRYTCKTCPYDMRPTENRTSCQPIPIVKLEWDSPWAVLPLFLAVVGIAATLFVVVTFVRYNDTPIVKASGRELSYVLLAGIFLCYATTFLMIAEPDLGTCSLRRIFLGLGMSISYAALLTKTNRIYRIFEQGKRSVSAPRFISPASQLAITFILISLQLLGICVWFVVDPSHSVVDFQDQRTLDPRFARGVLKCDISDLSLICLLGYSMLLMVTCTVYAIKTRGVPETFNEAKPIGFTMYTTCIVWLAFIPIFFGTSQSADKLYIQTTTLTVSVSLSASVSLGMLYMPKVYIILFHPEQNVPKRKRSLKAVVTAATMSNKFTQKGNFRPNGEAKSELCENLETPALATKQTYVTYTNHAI

[2] = solubility in dosing vehicle; type: physicochemical
NMDA receptor = type: cell-based, rat; details: n = 5
[3] = test system: reserpine-induced akinesia; assay: reversal of reserpine-induced akinesia; type: in vivo; details: rat, icv, reserpine 5 mg/kg s.c., 2 h pretreatment
[4] = test system: 67 different targets including GPCRs, ion channels, and transporters; assay: MDS-Pharma radioligand binding panel; details: MDS-Pharma Services; Supplemental Table 2
mGluR4 = details: read-out: potency at mGluR4 in vitro; ref Marino et al., 2003; cited from earlier work
human mGluR2 = human mGluR2 (Homo sapiens, UniProt Q14416); assay: human mGluR2 GTPγS binding assay; type: biochemical; details: 30 μM; glutamate EC20
Summary of the method: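 Nonspecific binding: 10 μM unlabelled GTPγS. Mixes shaken 60 min at room temperature, filtered, washed three times and counted by scintillation. Normalised to no-compound response; mean ± S.E.M.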

rat mGluR1 = rat mGluR1 (Rattus norvegicus, UniProt P23385); assay: rat mGluR1/BHK calcium fluorescence counterscreen; type: cell-based; details: 30 μM; glutamate EC20
Sequence of rat mGluR1 (P23385 19-1199): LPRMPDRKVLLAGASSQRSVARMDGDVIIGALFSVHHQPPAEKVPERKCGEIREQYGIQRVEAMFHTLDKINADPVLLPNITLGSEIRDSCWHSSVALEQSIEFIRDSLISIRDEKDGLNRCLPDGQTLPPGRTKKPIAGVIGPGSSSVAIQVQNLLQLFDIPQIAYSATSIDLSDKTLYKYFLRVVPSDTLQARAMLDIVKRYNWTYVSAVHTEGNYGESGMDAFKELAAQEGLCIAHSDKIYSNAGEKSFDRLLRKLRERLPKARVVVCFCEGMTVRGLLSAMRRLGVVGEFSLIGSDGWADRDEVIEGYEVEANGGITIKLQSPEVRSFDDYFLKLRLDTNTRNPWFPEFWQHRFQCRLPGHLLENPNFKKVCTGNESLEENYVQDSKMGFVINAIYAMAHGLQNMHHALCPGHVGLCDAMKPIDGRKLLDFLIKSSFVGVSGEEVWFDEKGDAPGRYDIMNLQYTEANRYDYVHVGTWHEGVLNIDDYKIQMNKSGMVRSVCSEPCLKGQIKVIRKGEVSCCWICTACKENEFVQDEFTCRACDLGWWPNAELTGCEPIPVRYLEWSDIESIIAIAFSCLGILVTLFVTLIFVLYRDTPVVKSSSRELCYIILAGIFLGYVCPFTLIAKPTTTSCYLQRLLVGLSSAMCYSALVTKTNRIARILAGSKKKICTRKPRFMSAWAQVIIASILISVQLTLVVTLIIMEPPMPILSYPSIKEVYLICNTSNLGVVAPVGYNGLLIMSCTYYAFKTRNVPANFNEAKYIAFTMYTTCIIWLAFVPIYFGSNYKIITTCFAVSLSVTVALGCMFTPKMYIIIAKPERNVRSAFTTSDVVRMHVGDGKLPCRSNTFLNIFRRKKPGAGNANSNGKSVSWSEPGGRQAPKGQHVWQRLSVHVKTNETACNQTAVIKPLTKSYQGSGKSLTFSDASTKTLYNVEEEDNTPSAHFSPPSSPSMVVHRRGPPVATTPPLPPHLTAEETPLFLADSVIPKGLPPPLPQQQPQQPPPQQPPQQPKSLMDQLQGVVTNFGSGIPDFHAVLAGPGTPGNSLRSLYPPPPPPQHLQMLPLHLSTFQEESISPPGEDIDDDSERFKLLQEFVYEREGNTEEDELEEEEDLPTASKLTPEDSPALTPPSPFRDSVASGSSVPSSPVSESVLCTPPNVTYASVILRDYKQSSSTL
Summary of the method: (§1)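 Cells were plated on poly-D-lysine plates in DMEM with 10% dialysed FBS, 20 mM HEPES and 1 mM pyruvate: mGluR1/BHK at 15,000 cells/well, mGluR5/HEK at 20,000 cells/well. They were loaded with 1 μM Fluo-4 AM for 45 min at 37°C in HBSS with 20 mM HEPES and 2.5 mM probenecid. […] Peak fluorescence was taken against control and normalised to no-compound response.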

rat mGluR7 = rat mGluR7 (Rattus norvegicus, UniProt P35400); assay: rat mGluR7/GIRK thallium flux assay; type: cell-based; details: 30 μM; L-AP4 EC20
Sequence of rat mGluR7 (P35400 35-915): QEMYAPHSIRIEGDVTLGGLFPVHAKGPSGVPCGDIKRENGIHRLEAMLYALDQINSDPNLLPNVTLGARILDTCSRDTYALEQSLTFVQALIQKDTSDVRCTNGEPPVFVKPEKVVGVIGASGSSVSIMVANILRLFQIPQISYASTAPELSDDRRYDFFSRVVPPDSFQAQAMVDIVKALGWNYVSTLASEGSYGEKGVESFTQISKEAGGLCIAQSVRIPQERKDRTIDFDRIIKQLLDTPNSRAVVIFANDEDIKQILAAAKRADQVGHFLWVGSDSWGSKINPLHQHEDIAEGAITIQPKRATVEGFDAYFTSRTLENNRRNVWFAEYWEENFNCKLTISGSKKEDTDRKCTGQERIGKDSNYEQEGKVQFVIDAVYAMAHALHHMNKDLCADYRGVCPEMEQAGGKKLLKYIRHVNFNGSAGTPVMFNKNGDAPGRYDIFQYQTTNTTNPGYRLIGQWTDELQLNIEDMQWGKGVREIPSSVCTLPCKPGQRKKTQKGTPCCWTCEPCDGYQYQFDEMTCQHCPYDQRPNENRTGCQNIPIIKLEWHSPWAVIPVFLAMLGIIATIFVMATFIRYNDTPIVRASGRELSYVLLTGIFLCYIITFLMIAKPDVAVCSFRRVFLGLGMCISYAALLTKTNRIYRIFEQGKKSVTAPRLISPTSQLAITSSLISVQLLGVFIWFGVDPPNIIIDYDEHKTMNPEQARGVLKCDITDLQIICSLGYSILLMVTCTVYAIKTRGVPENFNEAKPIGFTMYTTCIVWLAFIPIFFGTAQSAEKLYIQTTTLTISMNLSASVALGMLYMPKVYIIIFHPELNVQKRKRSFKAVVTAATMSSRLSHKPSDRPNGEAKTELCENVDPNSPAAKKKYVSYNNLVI
Summary of the method: (§2)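 GIRK-coexpressing cells were plated at 15,000/well on poly-D-lysine and grown overnight at 37°C, 5% CO2. They were loaded with 1.7 μM BTC-AM for 1 h at room temperature, then buffer was exchanged. […] Fluorescence was read at 470/540 nm, at 1 Hz for 2 min after agonist. Normalised to no-compound response; mean ± S.E.M.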

rat mGluR5 = rat mGluR5 (Rattus norvegicus, UniProt P31424); assay: rat mGluR5/HEK calcium fluorescence counterscreen; type: cell-based; details: 30 μM; glutamate EC20
Summary of the method: as §1

rat mGluR8 = rat mGluR8 (Rattus norvegicus, UniProt P70579); assay: rat mGluR8/GIRK thallium flux assay; type: cell-based; details: 30 μM; glutamate EC20
Sequence of rat mGluR8 (P70579 34-908): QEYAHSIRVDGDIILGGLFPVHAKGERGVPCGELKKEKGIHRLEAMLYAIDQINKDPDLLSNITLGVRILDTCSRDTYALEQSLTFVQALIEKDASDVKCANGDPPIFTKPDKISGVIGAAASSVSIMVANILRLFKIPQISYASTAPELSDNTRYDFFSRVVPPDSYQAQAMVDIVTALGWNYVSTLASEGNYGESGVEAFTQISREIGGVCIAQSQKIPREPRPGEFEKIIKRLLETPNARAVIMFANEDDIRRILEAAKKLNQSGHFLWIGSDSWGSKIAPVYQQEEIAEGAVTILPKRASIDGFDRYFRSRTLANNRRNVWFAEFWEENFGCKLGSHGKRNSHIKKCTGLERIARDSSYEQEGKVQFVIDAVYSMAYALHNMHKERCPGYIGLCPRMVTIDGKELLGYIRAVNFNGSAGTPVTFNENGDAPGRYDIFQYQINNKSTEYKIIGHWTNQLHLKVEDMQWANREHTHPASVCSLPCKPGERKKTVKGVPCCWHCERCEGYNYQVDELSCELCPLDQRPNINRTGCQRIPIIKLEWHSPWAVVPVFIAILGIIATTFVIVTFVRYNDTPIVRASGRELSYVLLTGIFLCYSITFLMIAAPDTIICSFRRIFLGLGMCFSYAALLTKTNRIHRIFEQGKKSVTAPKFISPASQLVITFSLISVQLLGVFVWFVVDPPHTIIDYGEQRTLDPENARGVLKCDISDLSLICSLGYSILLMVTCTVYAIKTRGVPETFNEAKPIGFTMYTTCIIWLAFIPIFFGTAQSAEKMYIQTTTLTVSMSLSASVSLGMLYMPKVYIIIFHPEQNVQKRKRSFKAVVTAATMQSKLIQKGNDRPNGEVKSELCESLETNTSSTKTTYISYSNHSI
Summary of the method: as §2

Compound: O=C(Nc1cc(Cl)cc(Cl)c1)[C@H]1CCCC[C@H]1C(=O)O (racemic) [VU0155041, (±)-cis-2-(3,5-Dicholorphenylcarbamoyl)cyclohexanecarboxylic acid]
haloperidol-induced catalepsy ([1]; doses of 31 and 92 nmol, effects still present 30 min after infusion): significantly decrease | Fold shift hmGluR4/Gqi5 (human mGluR4): 6.4±0.7 fold | Fold shift rmGluR4/GIRK (rat mGluR4): 4.7±0.4 fold | EC50 (rat mGluR4; read-out: potency at rat mGluR4 (GIRK assay), potentiation of EC20 glutamate): 693 ± 140 nM | solubility in vehicle [2]: soluble in an aqueous vehicle | amplitude of NMDA receptor currents (NMDA receptor; 10 μM, p > 0.3): 106.3 ± 5.8 % of control | reversal of reserpine-induced akinesia ([3]; 316 nmol): significant reversal of akinesia | effect on radioligand binding at 67 targets [4]: no effect on binding at any target examined

Compound: N-Phenyl-7-(hydroxyimino)cyclopropa[b]chromen-1a-carboxamide [PHCCC, reference compound]
EC50 (mGluR4): ~4000 nM | maximal agonist response, percent of the maximal glutamate response (rat mGluR4; compound alone, no glutamate, observed at 30 μM): −2.3±2.0% | % Max rmGluR4/GIRK (rat mGluR4): 120.3±4.4% | solubility in vehicle ([2]; vehicle for icv administration): only soluble in vehicles containing high concentrations of DMSO or other relatively toxic vehicles

Fold shift hmGluR4/Gqi5 (human mGluR4): 3.0±0.3 fold | Fold shift rmGluR4/GIRK (rat mGluR4): 2.5±0.5 fold
Compound: O=C(O)[C@@H]1CCCC[C@H]1C(=O)Nc1cc(Cl)cc(Cl)c1 (racemic) [VU0155040, (±)-trans-2-(3,5-Dichlorophenylcarbamoyl)cyclohexanecarboxylic acid]

Compound: O=C(O)C1CCCCC1C(=O)Nc1cc(Cl)cc(Cl)c1 [(1R, 2S)]
potency and efficacy of single cis-enantiomers (human mGluR4; mGluR4, assay not specified, data not shown): equal potency and efficacy

Compound: N[C@@H](CCP(=O)(O)O)C(=O)O [L-AP4, L-(+)-2-amino-4-phosphonobutryic acid, reference compound]
haloperidol-induced catalepsy ([1]; 100−1000 nmol, dose-dependent, haloperidol 1.5 mg/kg i.p.): significantly decreased | reversal of reserpine-induced akinesia ([3]; 300 and 1000 nmol): significant reversals of akinesia

Compound: O=C(O)C1CCCCC1C(=O)Nc1cc(Cl)cc(Cl)c1 (centres unmarked) [Compound 2h, 2-(3,5-Dichlorophenylcarbamoyl)cyclohexanecarboxylic acid]
EC50 (human mGluR4): 750 ± 200 nM | response to compound alone in calcium assay (human mGluR4; 10 μM, absence of glutamate, trace from original HTS): small calcium response | Fold shift hmGluR4/Gqi5 (human mGluR4): 6.5±1.0 fold | improved potency compared to PHCCC (human mGluR4; mGluR4 PAM potency relative to PHCCC): approximately 8 fold | % Max hmGluR4/Gqi5 (human mGluR4; maximal potentiated EC20 response vs response to maximal glutamate alone): 120.0±6.7% | potentiation of EC20 agonist response, mGluR2 (human mGluR2): did not potentiate | EC50 (rat mGluR4): 560 ± 100 nM | Fold shift rmGluR4/GIRK (rat mGluR4): 7.7±0.6 fold | % Max rmGluR4/GIRK (rat mGluR4): 107.6±6.3% | potentiation of EC20 agonist response, mGluR1 (rat mGluR1): did not potentiate | potentiation of EC20 agonist response, mGluR7 (rat mGluR7): did not potentiate | potentiation of EC20 agonist response, mGluR5 (rat mGluR5): did not potentiate | potentiation of EC20 agonist response, mGluR8 (rat mGluR8): did not potentiate

EC50 (rat mGluR4): 9200 ± 1200 nM
Compound: N[C@@H](CCC(=O)O)C(=O)O [glutamate, L-glutamate, reference compound]

Compound: C[C@@H](CN1CCC(Cc2ccccc2)CC1)[C@@H](O)c1ccc(O)cc1 [Ro25−6981, (αR,βS)-α-(4-hydroxyphenyl)-β-methyl-4-(phenylmethyl)-1-piperidinepropanol, reference compound]
peak amplitude of NMDAR currents (NMDA receptor; 1 μM, p < 0.003): 53.1 ± 8.5 % of control
